Reference: ChEMBL document CHEMBL3286116, “Synthesis, biological evaluation and structure-activity correlation study of a series of imidazol-based compounds as Candida albicans inhibitors” (Eur J Med Chem, 2014)
Values after ≈ are worked out from the molar mass of the structure shown.

Assays:
Format in all cases: functional
Candida albicans [1] = experiment: Antifungal activity against Candida albicans ATCC 10231 after 48 hrs by CLSI broth microdilution method; conditions: ATCC 10231, 48 h
In short: (§1)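 Yeast CLSI broth microdilution (M27-A3). Compounds dissolved in DMSO at 100× the top test concentration, then diluted as serial two-fold dilutions in RPMI 1640 to final 0.125–64. Inoculum was 1.0–1.5 × 10^3 cells mL−1, incubated at 35 °C and read for growth at 48 h. MIC is the lowest concentration giving ≥50% growth inhibition versus growth control. Reported as the median of five replicates and as the geometric mean.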

Cryptococcus neoformans [2] = experiment: Antifungal activity against Cryptococcus neoformans PMC 2136 after 72 hrs by CLSI broth microdilution method; conditions: PMC 2136, 72 h
In short: (§2)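 Cryptococcus neoformans tested by CLSI broth microdilution in RPMI 1640, with serial two-fold dilutions from DMSO stocks at 100× the top concentration, final 0.125–64. Inoculum was 1.0–1.5 × 10^3 cells mL−1 at 35 °C, with growth read at 72 h. MIC is the lowest concentration with ≥50% growth inhibition versus control. Median of five replicates, plus geometric mean.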

Cryptococcus neoformans [3] = experiment: Antifungal activity against Cryptococcus neoformans PMC 2107 after 72 hrs by CLSI broth microdilution method; conditions: PMC 2107, 72 h; in short: as §2
Pichia kudriavzevii [4] = experiment: Antifungal activity against Candida krusei PMC 0613 after 48 hrs by CLSI broth microdilution method; conditions: PMC 0613, 48 h; in short: as §1
Nannizzia gypsea [5] = experiment: Antifungal activity against Microsporum gypseum DSM 3824 after 72 hrs by CLSI broth microdilution method; conditions: DSM 3824, 72 h
In short: (§3)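 Dermatophytes tested by CLSI broth microdilution for filamentous fungi (M38-A2). Serial two-fold dilutions of DMSO-dissolved compound in RPMI 1640, final 0.125–64. Inoculum was 0.4–5 × 10^4 CFU mL−1, incubated at 35 °C and read at 72 h. MIC80 is the lowest concentration giving ≥80% growth inhibition versus growth control. Median of five replicates, plus geometric mean.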

Candida albicans [6] = experiment: Antifungal activity against Candida albicans PMC 1040R after 48 hrs by CLSI broth microdilution method; in short: as §1
[7] = system: Trichophyton mentagrophytes; experiment: Antifungal activity against Trichophyton mentagrophytes PMC 6552 after 72 hrs by CLSI broth microdilution method; conditions: PMC 6552, 72 h; in short: as §3
Cryptococcus neoformans [8] = experiment: Antifungal activity against Cryptococcus neoformans PMC 2103 after 72 hrs by CLSI broth microdilution method; conditions: PMC 2103, 72 h; in short: as §2
Nakaseomyces glabratus [9] = experiment: Ratio of fluconazole MIC to compound MIC for Candida glabrata PMC 0851R after 48 hrs by CLSI broth microdilution method
Cryptococcus neoformans [10] = experiment: Antifungal activity against Cryptococcus neoformans PMC 2111 after 72 hrs by CLSI broth microdilution method; conditions: PMC 2111, 72 h; in short: as §2
Nakaseomyces glabratus [11] = experiment: Antifungal activity against Candida glabrata PMC 0807 after 48 hrs by CLSI broth microdilution method; conditions: PMC 0807, 48 h; in short: as §1
Pichia kudriavzevii [12] = experiment: Antifungal activity against Candida krusei DSM 6128 after 48 hrs by CLSI broth microdilution method; conditions: DSM 6128, 48 h; in short: as §1
Nakaseomyces glabratus [13] = experiment: Antifungal activity against Candida glabrata PMC 0851R after 48 hrs by CLSI broth microdilution method; in short: as §1
Candida albicans [14] = experiment: Antifungal activity against Candida albicans PMC 1042R after 48 hrs by CLSI broth microdilution method; in short: as §1
Cryptococcus neoformans [15] = experiment: Antifungal activity against Cryptococcus neoformans PMC 2123 after 72 hrs by CLSI broth microdilution method; conditions: PMC 2123, 72 h; in short: as §2
Candida albicans [16] = experiment: Antifungal activity against Candida albicans ATCC 90028 after 48 hrs by CLSI broth microdilution method; conditions: ATCC 90028, 48 h; in short: as §1
Nakaseomyces glabratus [17] = experiment: Ratio of fluconazole MIC to compound MIC for Candida glabrata PMC 0853R after 48 hrs by CLSI broth microdilution method
Nakaseomyces glabratus [18] = experiment: Antifungal activity against Candida glabrata PMC 0850R after 48 hrs by CLSI broth microdilution method; in short: as §1
[19] = system: Trichophyton mentagrophytes; experiment: Antifungal activity against Trichophyton mentagrophytes DSM 4870 after 72 hrs by CLSI broth microdilution method; conditions: DSM 4870, 72 h; in short: as §3
Candida tropicalis [20] = experiment: Antifungal activity against Candida tropicalis DSM 11953 after 48 hrs by CLSI broth microdilution method; conditions: DSM 11953, 48 h; in short: as §1
Cryptococcus neoformans [21] = experiment: Antifungal activity against Cryptococcus neoformans PMC 2115 after 72 hrs by CLSI broth microdilution method; conditions: PMC 2115, 72 h; in short: as §2
Nakaseomyces glabratus [22] = experiment: Ratio of fluconazole MIC to compound MIC for Candida glabrata PMC 0852R after 48 hrs by CLSI broth microdilution method
Candida parapsilosis [23] = experiment: Antifungal activity against Candida parapsilosis ATCC 22019 after 48 hrs by CLSI broth microdilution method; conditions: Lodderomyces parapsilosis, ATCC 22019, 48 h; in short: as §1
[24] = system: Trichophyton mentagrophytes; experiment: Antifungal activity against Trichophyton mentagrophytes PMC 6503 after 72 hrs by CLSI broth microdilution method; conditions: PMC 6503, 72 h; in short: as §3
Nakaseomyces glabratus [25] = experiment: Antifungal activity against Candida glabrata PMC 0853R after 48 hrs by CLSI broth microdilution method; in short: as §1
[26] = system: Trichophyton mentagrophytes; experiment: Antifungal activity against Trichophyton mentagrophytes PMC 6515 after 72 hrs by CLSI broth microdilution method; conditions: PMC 6515, 72 h; in short: as §3
Nakaseomyces glabratus [27] = experiment: Ratio of fluconazole MIC to compound MIC for Candida glabrata PMC 0850R after 48 hrs by CLSI broth microdilution method
Candida parapsilosis [28] = experiment: Antifungal activity against Candida parapsilosis DSM 11224 after 48 hrs by CLSI broth microdilution method; conditions: Lodderomyces parapsilosis, DSM 11224, 48 h; in short: as §1
Candida tropicalis [29] = experiment: Antifungal activity against Candida tropicalis PMC 0910 after 48 hrs by CLSI broth microdilution method; conditions: PMC 0910, 48 h; in short: as §1
Nakaseomyces glabratus [30] = experiment: Antifungal activity against Candida glabrata PMC 0852R after 48 hrs by CLSI broth microdilution method; in short: as §1
Candida albicans [31] = experiment: Antifungal activity against Candida albicans ATCC 10261 after 48 hrs by CLSI broth microdilution method; conditions: ATCC 10261, 48 h; in short: as §1
Candida albicans [32] = experiment: Antifungal activity against Candida albicans ATCC 76615 after 48 hrs by CLSI broth microdilution method; conditions: ATCC 76615, 48 h; in short: as §1
[33] = system: Trichophyton mentagrophytes; experiment: Antifungal activity against Trichophyton mentagrophytes PMC 6509 after 72 hrs by CLSI broth microdilution method; conditions: PMC 6509, 72 h; in short: as §3
Nannizzia gypsea [34] = experiment: Antifungal activity against Microsporum gypseum PMC 7331 after 72 hrs by CLSI broth microdilution method; conditions: PMC 7331, 72 h; in short: as §3
Nannizzia gypsea [35] = experiment: Antifungal activity against Microsporum gypseum PMC 7303 after 72 hrs by CLSI broth microdilution method; conditions: PMC 7303, 72 h; in short: as §3
[36] = system: Trichophyton mentagrophytes; experiment: Antifungal activity against Trichophyton mentagrophytes PMC 6531 after 72 hrs by CLSI broth microdilution method; conditions: PMC 6531, 72 h; in short: as §3
Candida albicans [37] = experiment: Antifungal activity against Candida albicans PMC 1041R after 48 hrs by CLSI broth microdilution method; in short: as §1
Candida albicans [38] = experiment: Ratio of fluconazole MIC to compound MIC for Candida albicans PMC 1040R after 48 hrs by CLSI broth microdilution method
Nakaseomyces glabratus [39] = experiment: Antifungal activity against Candida glabrata PMC 0805 after 48 hrs by CLSI broth microdilution method; conditions: PMC 0805, 48 h; in short: as §1
Candida albicans [40] = experiment: Antifungal activity against Candida albicans PMC 1011 after 48 hrs by CLSI broth microdilution method; conditions: PMC 1011, 48 h; in short: as §1
Candida albicans [41] = experiment: Ratio of fluconazole MIC to compound MIC for Candida albicans PMC 1042R after 48 hrs by CLSI broth microdilution method
Candida albicans [42] = experiment: Antifungal activity against Candida albicans ATCC 20891 after 48 hrs by CLSI broth microdilution method; conditions: ATCC 20891, 48 h; in short: as §1
Candida albicans [43] = experiment: Ratio of fluconazole MIC to compound MIC for Candida albicans PMC 1041R after 48 hrs by CLSI broth microdilution method
Cryptococcus neoformans [44] = experiment: Antifungal activity against Cryptococcus neoformans DSM 11959 after 72 hrs by CLSI broth microdilution method; conditions: DSM 11959, 72 h; in short: as §2
Candida albicans [45] = experiment: Antifungal activity against Candida albicans ATCC 24433 after 48 hrs by CLSI broth microdilution method; conditions: ATCC 24433, 48 h; in short: as §1
Cryptococcus neoformans [46] = experiment: Antifungal activity against Cryptococcus neoformans PMC 2102 after 72 hrs by CLSI broth microdilution method; conditions: PMC 2102, 72 h; in short: as §2
Candida albicans [47] = experiment: Antifungal activity against Candida albicans ATCC 3153 after 48 hrs by CLSI broth microdilution method; conditions: ATCC 3153, 48 h; in short: as §1

## O=C(O[C@H](Cn1ccnc1)c1ccc(Cl)cc1)N1CCN(c2ccc(Cl)cc2)CC1
Candida albicans [1]
  MIC50: 0.5 µg/mL (≈ 1.12 µM)
Cryptococcus neoformans [2]
  MIC50: 4 µg/mL (≈ 8.98 µM)
Cryptococcus neoformans [3]
  MIC50: 2 µg/mL (≈ 4.49 µM)
Pichia kudriavzevii [4]
  MIC50: 0.5 µg/mL (≈ 1.12 µM)
Nannizzia gypsea [5]
  MIC80: 8 µg/mL (≈ 18 µM)
Candida albicans [6]
  MIC50: 32 µg/mL (≈ 71.9 µM)
[7]
  MIC80: 1 µg/mL (≈ 2.25 µM)
Cryptococcus neoformans [8]
  MIC50: 4 µg/mL (≈ 8.98 µM)
Nakaseomyces glabratus [9]
  Ratio: 10
Cryptococcus neoformans [10]
  MIC50: 2 µg/mL (≈ 4.49 µM)
Nakaseomyces glabratus [11]
  MIC50: 4 µg/mL (≈ 8.98 µM)
Pichia kudriavzevii [12]
  MIC50: 4 µg/mL (≈ 8.98 µM)
Nakaseomyces glabratus [13]
  MIC50: 8 µg/mL (≈ 18 µM)
Candida albicans [14]
  MIC50: 1 µg/mL (≈ 2.25 µM)
Cryptococcus neoformans [15]
  MIC50: 4 µg/mL (≈ 8.98 µM)
Candida albicans [16]
  MIC50: 0.125 µg/mL (≈ 0.281 µM)
Nakaseomyces glabratus [17]
  Ratio: 10
Nakaseomyces glabratus [18]
  MIC50: 4 µg/mL (≈ 8.98 µM)
[19]
  MIC80: 16 µg/mL (≈ 35.9 µM)
Candida tropicalis [20]
  MIC50: 4 µg/mL (≈ 8.98 µM)
Cryptococcus neoformans [21]
  MIC50: 4 µg/mL (≈ 8.98 µM)
Nakaseomyces glabratus [22]
  Ratio: 10
Candida parapsilosis [23]
  MIC50: 0.5 µg/mL (≈ 1.12 µM)
[24]
  MIC80: 2 µg/mL (≈ 4.49 µM)
Nakaseomyces glabratus [25]
  MIC50: 4 µg/mL (≈ 8.98 µM)
[26]
  MIC80: 4 µg/mL (≈ 8.98 µM)
Nakaseomyces glabratus [27]
  Ratio: 10
Candida parapsilosis [28]
  MIC50: 0.5 µg/mL (≈ 1.12 µM)
Candida tropicalis [29]
  MIC50: 2 µg/mL (≈ 4.49 µM)
Nakaseomyces glabratus [30]
  MIC50: 4 µg/mL (≈ 8.98 µM)
Candida albicans [31]
  MIC50: 0.5 µg/mL (≈ 1.12 µM)
Candida albicans [32]
  MIC50: 0.5 µg/mL (≈ 1.12 µM)
[33]
  MIC80: 8 µg/mL (≈ 18 µM)
Nannizzia gypsea [34]
  MIC80: 1 µg/mL (≈ 2.25 µM)
Nannizzia gypsea [35]
  MIC80: 1 µg/mL (≈ 2.25 µM)
[36]
  MIC80: 8 µg/mL (≈ 18 µM)
Candida albicans [37]
  MIC50: 4 µg/mL (≈ 8.98 µM)
Candida albicans [38]
  Ratio: 10
Nakaseomyces glabratus [39]
  MIC50: 0.5 µg/mL (≈ 1.12 µM)
Candida albicans [40]
  MIC50: 0.125 µg/mL (≈ 0.281 µM)
Candida albicans [41]
  Ratio: 10
Candida albicans [42]
  MIC50: 0.25 µg/mL (≈ 0.561 µM)
Candida albicans [43]
  Ratio: 10
Cryptococcus neoformans [44]
  MIC50: 4 µg/mL (≈ 8.98 µM)
Candida albicans [45]
  MIC50: 0.25 µg/mL (≈ 0.561 µM)
Cryptococcus neoformans [46]
  MIC50: 4 µg/mL (≈ 8.98 µM)
Candida albicans [47]
  MIC50: 0.25 µg/mL (≈ 0.561 µM)
